In publication PMC10395006 (Archives of toxicology, 2022):

Legend:
[1] = cited from earlier work
HepG2 cells [2] = test system: HepG2 cells
[3] = biological target: T1, CYP2D6-overexpressing HepG2 cells (Homo sapiens, UniProt P10635)
CYP3A4 = settings: human liver microsomes
CYP2C19 = CYP2C19 (Homo sapiens, UniProt P33261); settings: human liver microsomes
HepG2 cells [4] = experiment: Caspase 3/7 activity; assay type: cell-based, human; settings: 7.5 or 10 μM, 24 h
[5] = test system: CYP1A2-overexpressing HepG2 cells; experiment: Perhexiline toxicity endpoints; assay type: cell-based, human; settings: 5–10 μM, 24 h
HepG2 cells [6] = experiment: Lactate dehydrogenase; assay type: cell-based, human; settings: 2.5-10 μM, 24 h
[7] = biological target: T2, CYP3A4-overexpressing HepG2 cells (Homo sapiens, UniProt P08684); assay type: cell-based
[8] = biological target: T1, CYP2D6-overexpressing HepG2 cells; experiment: Mass spectrometry of perhexiline and metabolites in CYP-overexpressing cells; settings: 5 μM perhexiline, 24 h
[9] = biological target: T2, CYP3A4-overexpressing HepG2 cells; experiment: as above; settings: 5 μM perhexiline, 24 h
[10] = test system: CHOP in EV control HepG2 cells; experiment: Western blot of ER stress marker CHOP; assay type: cell-based, human; settings: EV control cells upon perhexiline treatment
In short: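 Empty-vector control HepG2 cells seeded at 3 × 10^5 cells/ml in 60 mm plates and treated about 24 h after seeding, with 0.1% v/v DMSO as control. Cells lysed directly in RIPA buffer with protease inhibitor cocktail and total protein quantified. Immunoblotted with primary antibodies against CHOP, using GAPDH as loading reference.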

[11] = test system: Primary human hepatocytes; experiment: Cellular ATP assay; assay type: cell-based; settings: 24 h
[12] = test system: ATF6, ERN1, EIF2AK3, ATF4, and DDIT3 mRNA in EV control HepG2 cells; experiment: Quantitative real-time PCR of ER stress genes; assay type: cell-based, human; settings: 10 μM, 24 h
[13] = test system: CYP1A2-overexpressing HepG2 cells; experiment: Mass spectrometry of perhexiline and metabolites in CYP-overexpressing cells; assay type: in vitro ADME, human; settings: 5 μM perhexiline, 24 h
[14] = biological target: T1, CYP2D6-overexpressing HepG2 cells; assay type: cell-based
HepG2 cells [15] = experiment: Mitochondrial membrane potential; assay type: cell-based, human; settings: 2.5-10 μM, 24 h
[16] = test system: CYP2C19-overexpressing HepG2 cells; experiment: Mass spectrometry of perhexiline and metabolites in CYP-overexpressing cells; assay type: in vitro ADME, human; settings: 5 μM perhexiline, 24 h
HepG2 cells [17] = experiment: CellTiter-Blue cell viability assay; settings: 2.5-10 μM, 24 h
[18] = CellTiter-Blue cell viability assay; settings: human, HepG2 cells
[19] = test system: CYP2C19-overexpressing HepG2 cells; experiment: Perhexiline toxicity endpoints; assay type: cell-based, human; settings: 5–10 μM, 24 h
HepG2 cells [20] = experiment: Cellular ATP assay; assay type: cell-based, human; settings: 24 h
[21] = ketoconazole (CYP3A4 inhibitor)

T2 sequence (P08684 whole entry): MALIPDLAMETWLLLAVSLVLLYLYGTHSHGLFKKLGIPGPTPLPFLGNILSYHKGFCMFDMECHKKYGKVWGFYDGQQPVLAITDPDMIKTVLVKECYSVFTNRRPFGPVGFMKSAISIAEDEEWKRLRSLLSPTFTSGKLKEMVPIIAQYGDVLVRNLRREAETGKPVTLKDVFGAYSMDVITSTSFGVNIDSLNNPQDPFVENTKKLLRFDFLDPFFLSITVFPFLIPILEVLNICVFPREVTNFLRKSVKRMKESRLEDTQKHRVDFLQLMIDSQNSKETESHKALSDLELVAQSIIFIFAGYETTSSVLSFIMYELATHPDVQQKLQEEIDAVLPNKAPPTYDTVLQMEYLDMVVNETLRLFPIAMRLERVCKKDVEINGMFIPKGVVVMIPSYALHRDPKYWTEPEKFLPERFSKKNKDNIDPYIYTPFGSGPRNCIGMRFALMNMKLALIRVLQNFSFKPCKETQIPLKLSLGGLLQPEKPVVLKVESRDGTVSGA
T1 sequence (P10635 whole entry): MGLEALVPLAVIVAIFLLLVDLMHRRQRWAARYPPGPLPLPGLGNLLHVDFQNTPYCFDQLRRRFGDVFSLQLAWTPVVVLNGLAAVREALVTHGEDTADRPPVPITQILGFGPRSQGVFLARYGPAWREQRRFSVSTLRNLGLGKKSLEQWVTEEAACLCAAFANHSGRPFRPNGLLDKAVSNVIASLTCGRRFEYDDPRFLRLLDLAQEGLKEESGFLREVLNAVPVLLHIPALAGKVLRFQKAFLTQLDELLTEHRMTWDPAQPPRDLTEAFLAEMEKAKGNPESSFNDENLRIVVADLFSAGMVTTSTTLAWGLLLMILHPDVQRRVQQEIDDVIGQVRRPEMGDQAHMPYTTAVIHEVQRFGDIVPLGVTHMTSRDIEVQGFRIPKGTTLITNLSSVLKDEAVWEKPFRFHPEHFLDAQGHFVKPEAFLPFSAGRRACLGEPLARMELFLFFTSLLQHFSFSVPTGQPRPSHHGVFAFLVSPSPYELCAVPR
CYP2C19, sequence (P33261 whole entry): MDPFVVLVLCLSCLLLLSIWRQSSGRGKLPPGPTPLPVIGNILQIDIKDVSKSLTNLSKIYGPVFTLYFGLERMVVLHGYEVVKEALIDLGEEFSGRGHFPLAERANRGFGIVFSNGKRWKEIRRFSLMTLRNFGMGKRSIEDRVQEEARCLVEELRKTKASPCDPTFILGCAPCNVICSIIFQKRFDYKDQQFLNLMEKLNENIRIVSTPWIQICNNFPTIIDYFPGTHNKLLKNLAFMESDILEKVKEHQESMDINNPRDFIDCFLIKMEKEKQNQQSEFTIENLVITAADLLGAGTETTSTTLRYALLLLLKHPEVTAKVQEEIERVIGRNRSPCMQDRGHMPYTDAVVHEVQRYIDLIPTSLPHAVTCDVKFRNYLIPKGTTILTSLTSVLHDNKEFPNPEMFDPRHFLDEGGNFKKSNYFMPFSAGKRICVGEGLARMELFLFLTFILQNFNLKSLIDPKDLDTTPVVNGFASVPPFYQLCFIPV

C1CCC(C(CC2CCCCN2)C2CCCCC2)CC1 (single isomer, unassigned; (-)) [(−)-perhexiline]
clearance relative to the other enantiomer ([1]; attributed to CYP2D6-mediated metabolism, ref Davies et al. 2008): higher clearance rate

OC1CCC([C@@H](CC2CCCCN2)C2CCCCC2)CC1 (stereo in doubt) [cis-OH-Phx]
IC50 (HepG2 cells [2]): 90 µM

O[C@H]1CC[C@H](C(CC2CCCCN2)C2CCCCC2)CC1 (stereo partly drawn) [M1, trans-OH-Phx-1]
increase of M1 compared to EV control cells [3]: 2.6 fold

CC(=O)N1CCN(c2ccc(OCC3COC(Cn4ccnc4)(c4ccc(Cl)cc4Cl)O3)cc2)CC1 (stereo not shown) [ketoconazole]
suppression of formation of M3 (trans-OH-Phx-2) (CYP3A4; ketoconazole 2 μM, perhexiline 30 μM): up to 80%
effect on formation of M1 (trans-OH-Phx-1) (CYP3A4; [21]): reduced
effect on formation of M5 (cis-OH-Phx) (CYP3A4; [21]): did not have effect

C=C(C)[C@@H]1CCC2=CC(=O)C[C@@H](C)[C@]2(C)C1 [nootkatone]
effect on the formation of M1, M3, and M5 (CYP2C19; nootkatone 10 μM (CYP2C19 inhibitor)): did not show significant effect
effect on the relative abundance of trans-OH-Phx (CYP2C19; nootkatone (CYP2C19 inhibitor)): little effect

C1CCC(C(CC2CCCCN2)C2CCCCC2)CC1 (stereo not shown) [perhexiline]
caspase 3/7 activity (HepG2 cells [4]): increase
protective effect on ATP levels and LDH release vs EV control [5]: little protective effect
LDH release (HepG2 cells [6]): concentration-dependent increase
caspase 3/7 activities, EV control vs CYP3A4 cells [7]: little difference
effect in JC-1 staining vs EV control [7]: marginal protective effect
protective effect on ATP levels and LDH release vs EV control ([7]; 5–10 μM, 24 h): little protective effect
amount of parent perhexiline relative to EV control [8]: 1%
parent perhexiline level vs EV control [9]: significant reduction
CHOP protein level [10]: markedly increased
concentration at which cytotoxicity was observed starting ([11]; hepatic cells, concentrations ranged from 2.5 μM to 15 μM): 5 µM
lowest concentration at which a decrease in ATP was observed ([11]; primary human hepatocytes, 5 to 15 μM): 5 µM
mRNA levels of ATF6, ERN1, EIF2AK3, ATF4, and DDIT3 (fold change vs DMSO) [12]: significantly elevated
parent perhexiline level vs EV control [13]: significant reduction
plasma perhexiline beyond 24 h after a single administration ([1]; known extensive metabolizers, ref Cooper et al. 1987): undetectable
perhexiline-induced increase in CHOP protein vs EV control [14]: greatly reduced
perhexiline-induced increase in ER stress gene mRNA vs EV control ([14]; 10 μM, 24 h): drastically attenuated
perhexiline-induced increase in caspase 3/7 vs EV control ([14]; 24 h): abolished
mitochondrial membrane potential level (JC-1) (HepG2 cells [15]): significant concentration-dependent decrease
parent perhexiline level vs EV control [16]: significant reduction
cell viability (HepG2 cells [17]): significant decrease
IC50 at 24 h [18]: 8 µM
protective effect on ATP levels and LDH release vs EV control [19]: little protective effect
cellular ATP levels at 10 μM (HepG2 cells [20]; 10 μM): largely depleted
cellular ATP levels (HepG2 cells [20]; 2.5–10 μM): concentration-dependent decrease

O[C@H]1CC[C@H](C(CC2CCCCN2)C2CCCCC2)CC1 (stereo partly drawn) [trans-OH-Phx]
plasma trans-OH-Phx level post-dosage ([1]; most patients, ref Amoah et al. 1986, Cooper et al. 1984, 1987): undetectable
IC50 (HepG2 cells [2]): 56 µM
